ChEMBL document CHEMBL4020721 (Eur J Med Chem, 2017)

Experiments:
CYP2C9 = CYP2C9 (Homo sapiens, UniProt P11712); experiment: Reversible inhibition of CYP2C9 in human liver microsomes at 10 uM after 20 mins by in presence of NADPH LC-MS/MS analysis; type: ADME; conditions: liver microsomes
[1] = Intrinsic clearance in human liver microsomes assessed per mg protein at 1 uM preincubated for 5 mins followed by NADPH addition measured after 5 to 30 mins by LC-MS/MS analysis; type: ADME, microsome; conditions: read-out: CLH
How it was run: (§1)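 Microsomes (0.5 mg/ml) with 1 µM compound were preincubated 5 min at 37°C in 100 mM phosphate buffer pH 7.4, then started with 1 mM NADPH. Samples were taken at 0, 5, 10 and 30 min, quenched with acetonitrile/tinidazole and run by LC-MS/MS. CLint = k / microsomal protein concentration. Midazolam was the positive control.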

[2] = Intrinsic clearance in monkey liver microsomes assessed per mg protein at 1 uM preincubated for 5 mins followed by NADPH addition measured after 5 to 30 mins by LC-MS/MS analysis; conditions: liver microsomes; read-out: CLH
[3] = Intrinsic clearance in rat liver microsomes assessed per mg protein at 1 uM preincubated for 5 mins followed by NADPH addition measured after 5 to 30 mins by LC-MS/MS analysis; type: ADME, microsome; conditions: read-out: CLH; how it was run: as §1
CYP1A2 = target: T1, CYP1A2 (Homo sapiens, UniProt P05177); experiment: Reversible inhibition of CYP1A2 in human liver microsomes at 10 uM after 20 mins in presence of NADPH by LC-MS/MS analysis; type: ADME
T1 sequence (P05177 whole entry): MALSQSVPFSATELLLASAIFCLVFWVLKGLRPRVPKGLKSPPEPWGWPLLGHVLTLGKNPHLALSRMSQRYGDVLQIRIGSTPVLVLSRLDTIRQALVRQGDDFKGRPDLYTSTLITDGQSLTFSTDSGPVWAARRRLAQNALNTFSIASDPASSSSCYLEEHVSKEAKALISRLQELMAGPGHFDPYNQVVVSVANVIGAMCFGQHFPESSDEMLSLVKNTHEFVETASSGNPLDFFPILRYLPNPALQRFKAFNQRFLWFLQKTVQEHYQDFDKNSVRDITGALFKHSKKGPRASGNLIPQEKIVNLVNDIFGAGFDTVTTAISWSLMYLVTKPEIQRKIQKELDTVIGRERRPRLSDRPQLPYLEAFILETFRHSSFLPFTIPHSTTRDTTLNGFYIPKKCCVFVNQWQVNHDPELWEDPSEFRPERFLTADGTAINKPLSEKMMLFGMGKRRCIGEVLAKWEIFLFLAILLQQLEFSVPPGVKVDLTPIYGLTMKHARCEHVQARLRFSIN

[4] = Drug recovery in monkey liver microsomes at 1 uM measured after 30 mins by LC-MS/MS analysis
CYP3A4 = CYP3A4 (Homo sapiens, UniProt P08684); experiment: Reversible inhibition of CYP3A4 in human liver microsomes at 10 uM after 20 mins in presence of NADPH by LC-MS/MS analysis; type: ADME; conditions: liver microsomes
SNU-5 = experiment: Growth inhibition of human SNU5 cells after 72 hrs by CCK-8 assay; type: functional, cell-based
CYP2C19 = CYP2C19 (Homo sapiens, UniProt P33261); experiment: Reversible inhibition of CYP2C19 in human liver microsomes at 10 uM after 20 mins in presence of NADPH by LC-MS/MS analysis; type: ADME; conditions: liver microsomes
NCI-H1993 = experiment: Growth inhibition of human NCI-H1993 cells after 72 hrs by CCK-8 assay; type: functional, cell-based
CYP2D6 = CYP2D6 (Homo sapiens, UniProt P10635); experiment: Reversible inhibition of CYP2D6 in human liver microsomes at 10 uM after 20 mins in presence of NADPH by LC-MS/MS analysis; type: ADME; conditions: liver microsomes
[5] = Drug recovery in human liver microsomes at 1 uM measured after 30 mins by LC-MS/MS analysis; type: ADME, microsome; conditions: liver microsomes, read-out: Drug recovery
How it was run: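 Liver microsomes (0.5 mg/ml) were incubated with 1 µM compound at 37°C in 100 mM phosphate buffer pH 7.4 without NADPH for 30 min. Reactions were quenched with acetonitrile/tinidazole internal standard and analysed by LC-MS/MS. Recovery (%) was taken from the compound/internal standard peak area ratio.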

[6] = Drug recovery in rat liver microsomes at 1 uM measured after 30 mins by LC-MS/MS analysis; type: ADME, microsome; conditions: liver microsomes, read-out: Drug recovery
Cytochrome P450 3A4 = Cytochrome P450 3A4 (Homo sapiens, UniProt P08684); experiment: Time dependent irreversible inhibition of CYP3A4 in human liver microsomes at 10 uM preincubated with compound followed by NADPH addition by LC-MS/MS analysis; type: ADME; conditions: microsomes, 10 µM
How it was run: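 HLM (0.2 mg/ml) with 10 µM compound were preincubated 0, 5, 10 or 20 min at 37°C with 1 mM NADPH or PBS. Substrate cocktail (halved concentrations) plus NADPH was then added for 10 min. Metabolites were measured by LC-MS/MS. Kobs is the slope of relative activity versus preincubation time.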

[7] = target: Hepatocyte growth factor receptor (Homo sapiens, UniProt P08581); experiment: Inhibition of c-MET (unknown origin) using TK substrate-biotin peptide as substrate preincubated for 5 to 10 mins followed by ATP addition measured after 30 mins by HTRF assay
Rattus norvegicus = experiment: (§2) Oral bioavailability in Sprague-Dawley rat plasma at 6 mg/kg by UPLC-MS/MS analysis; type: ADME, organism-based; conditions: in vivo
How it was run: (§3)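 Male Sprague-Dawley rats (180-220 g) were fasted overnight with free access to water. Dosing was intravenous (n=2) or oral at 6 mg/kg (n=3). Heparinized blood was drawn from 0 to 1440 min. Plasma was frozen at -20°C, then precipitated with acetonitrile containing internal standard, centrifuged and analysed by UPLC-MS/MS.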

[8] = as §2; type: ADME, organism-based; conditions: Sprague-Dawley, plasma; how it was run: as §3

CYP2C19, sequence (P33261 whole entry): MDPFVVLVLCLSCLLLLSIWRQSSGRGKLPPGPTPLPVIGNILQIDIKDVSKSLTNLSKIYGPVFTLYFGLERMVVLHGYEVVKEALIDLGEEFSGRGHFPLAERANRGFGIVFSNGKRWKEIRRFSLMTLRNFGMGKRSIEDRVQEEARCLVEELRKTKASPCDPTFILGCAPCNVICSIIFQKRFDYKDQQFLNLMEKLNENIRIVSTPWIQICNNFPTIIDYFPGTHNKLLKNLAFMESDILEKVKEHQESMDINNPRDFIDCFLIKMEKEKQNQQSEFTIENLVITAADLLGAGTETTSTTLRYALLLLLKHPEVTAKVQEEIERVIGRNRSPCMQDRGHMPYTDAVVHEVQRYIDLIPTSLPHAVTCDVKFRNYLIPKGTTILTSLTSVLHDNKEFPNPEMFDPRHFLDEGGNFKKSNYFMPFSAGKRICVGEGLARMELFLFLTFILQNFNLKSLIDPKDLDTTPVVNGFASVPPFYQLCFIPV
Cytochrome P450 3A4, sequence (P08684 whole entry): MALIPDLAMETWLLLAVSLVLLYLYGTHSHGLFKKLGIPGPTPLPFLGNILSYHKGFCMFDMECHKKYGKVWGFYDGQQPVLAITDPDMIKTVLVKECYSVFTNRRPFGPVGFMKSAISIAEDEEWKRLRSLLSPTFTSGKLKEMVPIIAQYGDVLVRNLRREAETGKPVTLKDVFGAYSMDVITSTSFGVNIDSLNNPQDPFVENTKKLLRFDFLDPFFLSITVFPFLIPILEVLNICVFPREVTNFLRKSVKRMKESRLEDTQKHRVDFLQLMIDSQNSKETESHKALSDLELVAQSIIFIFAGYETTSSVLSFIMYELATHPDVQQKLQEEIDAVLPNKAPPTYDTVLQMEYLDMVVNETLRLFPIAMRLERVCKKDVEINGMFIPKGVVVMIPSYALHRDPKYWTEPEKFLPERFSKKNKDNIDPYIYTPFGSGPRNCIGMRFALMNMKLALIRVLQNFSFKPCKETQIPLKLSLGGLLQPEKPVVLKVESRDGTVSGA
CYP3A4, sequence (P08684 whole entry): as above
CYP2D6, sequence (P10635 whole entry): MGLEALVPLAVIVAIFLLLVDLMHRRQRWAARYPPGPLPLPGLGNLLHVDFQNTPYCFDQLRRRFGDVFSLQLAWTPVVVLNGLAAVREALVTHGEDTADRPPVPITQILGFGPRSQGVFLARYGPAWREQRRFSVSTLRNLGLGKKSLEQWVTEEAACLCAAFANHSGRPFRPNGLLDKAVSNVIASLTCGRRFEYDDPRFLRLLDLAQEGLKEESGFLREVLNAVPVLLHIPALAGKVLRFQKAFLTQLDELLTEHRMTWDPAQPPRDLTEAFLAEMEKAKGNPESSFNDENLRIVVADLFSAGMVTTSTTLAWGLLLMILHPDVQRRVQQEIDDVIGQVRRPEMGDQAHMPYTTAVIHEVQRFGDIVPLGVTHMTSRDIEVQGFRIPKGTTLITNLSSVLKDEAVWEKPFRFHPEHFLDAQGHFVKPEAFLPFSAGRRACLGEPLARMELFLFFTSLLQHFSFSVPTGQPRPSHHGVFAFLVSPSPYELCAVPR
Hepatocyte growth factor receptor, sequence (P08581 whole entry): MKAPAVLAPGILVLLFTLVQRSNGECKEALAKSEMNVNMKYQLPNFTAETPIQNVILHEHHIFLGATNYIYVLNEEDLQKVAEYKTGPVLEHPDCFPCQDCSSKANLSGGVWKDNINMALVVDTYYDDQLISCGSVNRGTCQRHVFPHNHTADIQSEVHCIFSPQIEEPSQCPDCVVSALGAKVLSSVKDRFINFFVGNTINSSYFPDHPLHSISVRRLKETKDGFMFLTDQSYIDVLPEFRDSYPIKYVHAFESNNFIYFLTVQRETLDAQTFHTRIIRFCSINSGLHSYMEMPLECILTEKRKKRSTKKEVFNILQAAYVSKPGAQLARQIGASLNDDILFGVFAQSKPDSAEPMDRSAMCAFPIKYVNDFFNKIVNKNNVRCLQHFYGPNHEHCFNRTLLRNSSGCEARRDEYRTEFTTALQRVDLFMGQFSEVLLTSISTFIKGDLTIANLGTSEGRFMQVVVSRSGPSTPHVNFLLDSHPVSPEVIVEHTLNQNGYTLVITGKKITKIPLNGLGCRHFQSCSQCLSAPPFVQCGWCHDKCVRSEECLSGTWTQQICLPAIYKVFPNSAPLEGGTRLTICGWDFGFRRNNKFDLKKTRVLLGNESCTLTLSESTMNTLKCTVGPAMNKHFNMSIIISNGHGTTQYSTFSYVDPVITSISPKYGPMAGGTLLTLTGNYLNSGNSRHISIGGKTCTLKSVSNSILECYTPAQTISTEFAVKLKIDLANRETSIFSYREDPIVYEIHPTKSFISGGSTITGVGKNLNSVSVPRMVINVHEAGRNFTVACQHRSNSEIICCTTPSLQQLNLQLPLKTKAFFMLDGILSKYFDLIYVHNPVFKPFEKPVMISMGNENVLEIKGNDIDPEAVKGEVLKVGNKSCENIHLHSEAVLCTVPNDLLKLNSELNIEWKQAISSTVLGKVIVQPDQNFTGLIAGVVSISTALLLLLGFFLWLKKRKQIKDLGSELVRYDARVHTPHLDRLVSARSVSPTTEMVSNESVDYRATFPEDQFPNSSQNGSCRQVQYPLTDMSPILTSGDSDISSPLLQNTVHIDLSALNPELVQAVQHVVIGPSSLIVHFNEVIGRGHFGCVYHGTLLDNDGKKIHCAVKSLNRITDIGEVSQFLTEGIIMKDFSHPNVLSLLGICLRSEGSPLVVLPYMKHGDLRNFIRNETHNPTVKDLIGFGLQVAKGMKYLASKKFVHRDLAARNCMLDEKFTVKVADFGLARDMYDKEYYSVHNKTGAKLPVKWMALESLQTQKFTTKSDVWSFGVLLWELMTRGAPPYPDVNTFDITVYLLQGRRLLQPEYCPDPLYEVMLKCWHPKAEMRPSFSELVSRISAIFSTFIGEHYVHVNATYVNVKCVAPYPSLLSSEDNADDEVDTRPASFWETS
CYP2C9, sequence (P11712 whole entry): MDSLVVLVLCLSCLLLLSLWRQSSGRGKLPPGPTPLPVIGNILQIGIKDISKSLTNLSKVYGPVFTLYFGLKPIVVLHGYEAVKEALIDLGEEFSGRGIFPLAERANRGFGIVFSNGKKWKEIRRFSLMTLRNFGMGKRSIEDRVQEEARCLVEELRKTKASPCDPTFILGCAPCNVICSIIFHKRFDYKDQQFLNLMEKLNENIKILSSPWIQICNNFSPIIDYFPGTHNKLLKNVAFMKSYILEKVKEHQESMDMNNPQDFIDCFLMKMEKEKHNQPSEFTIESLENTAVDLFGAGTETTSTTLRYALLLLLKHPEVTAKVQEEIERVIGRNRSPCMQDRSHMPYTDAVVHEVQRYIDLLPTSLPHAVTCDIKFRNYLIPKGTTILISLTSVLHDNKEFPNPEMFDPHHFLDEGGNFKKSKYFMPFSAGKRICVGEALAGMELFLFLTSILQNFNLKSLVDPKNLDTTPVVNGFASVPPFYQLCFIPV

SMILES	inhibition at 20 min, 10 µM (CYP2C9) [%]	microsomal CLint at 1 µM [1] [µL/min/mg]	microsomal CLint at 1 µM [2] [µL/min/mg]	microsomal CLint at 1 µM [3] [µL/min/mg]	inhibition at 20 min, 10 µM (CYP1A2) [%]	remaining at 0.5 h, 1 µM [4] [%]	inhibition at 20 min, 10 µM (CYP3A4) [%]	IC50 (SNU-5; Homo sapiens, SNU-5, 72 h) [nM]	inhibition at 20 min, 10 µM (CYP2C19) [%]	IC50 (NCI-H1993; Homo sapiens, NCI-H1993, 72 h) [nM]	inhibition at 20 min, 10 µM (CYP2D6) [%]	remaining at 0.5 h, 1 µM [5] [%]	remaining at 0.5 h, 1 µM [6] [%]	TDI (Cytochrome P450 3A4)	IC50 [7] [nM]	IC50 (SNU-5; snu-5) [nM]	IC50 (NCI-H1993; nci-h1993) [nM]	F (Rattus norvegicus) [%]	bioavailability [8] [%]
CC(c1cc2cc(-c3cnn(C)c3)cnc2cc1F)n1nnc2ncc(-c3cnn(C)c3)nc21 (stereo unspecified)	< 50	5	11	34	< 50	65	< 50	1.7	< 50	0.9	< 50	101	103	Active					
CC(c1c(F)cc2ncc(-c3cnn(C)c3)cc2c1F)n1nnc2ncc(-c3ccc(C(N)=O)c(F)c3)nc21 (stereo unspecified)	< 50	11	50	12	< 50	99	< 50	0.4	< 50	0.4	< 50	97	94	Active					
CC(c1cc2cc(-c3cnn(C)c3)cnc2cc1F)n1nnc2ncc(-c3cnn(CCO)c3)nc21 (single isomer, unassigned; enantiomer 1)															0.68	0.8	0.7	8.6	
CC(c1cc2cc(-c3cnn(C)c3)cnc2cc1F)n1nnc2ncc(-c3cnn(CCO)c3)nc21 (single isomer, unassigned; enantiomer 2)										0.6					0.48	0.6			8.8
